From PubChem BioAssay
Shown are actives, neighbours in structure and some others; about 3.5% of the full set was active somewhere.
MrgX1 PAM = human MrgX1 positive allosteric modulation, primary screen. Q96LB2. MrgX1-HEK293, Fluo-4 calcium flux, FDSS; hits give high values. B-score at 10 µM. 0.63% of 310,000 active. AID 588675;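 active = plate-corrected calcium response at least 3 library SD above typical, normal starting fluorescence, not activating the receptor alone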;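 also: compound read alongside a low EC10 to EC30 dose of BAM8-22 agonist; peak minus trough fluorescence over baseline measured at the second addition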
Target sequence (Q96LB2 whole entry, looked up): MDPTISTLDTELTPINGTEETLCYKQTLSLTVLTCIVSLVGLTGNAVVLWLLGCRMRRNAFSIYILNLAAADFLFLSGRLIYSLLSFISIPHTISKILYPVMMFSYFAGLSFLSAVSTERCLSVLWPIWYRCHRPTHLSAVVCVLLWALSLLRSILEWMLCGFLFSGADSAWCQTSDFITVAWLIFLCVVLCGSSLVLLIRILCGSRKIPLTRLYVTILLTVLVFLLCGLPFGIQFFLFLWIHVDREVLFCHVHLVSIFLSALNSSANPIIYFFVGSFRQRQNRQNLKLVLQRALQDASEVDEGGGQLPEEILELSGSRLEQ
RGS4 inh = human RGS4 inhibition; B-score at 10 µM; HEK293 M3R/RGS4 inducible, Fluo-4 calcium flux; hits give high values; triggered by carbachol at its EC20; P49798; 0.45% of 310,000 active; AID 463165;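 active = B-score, a plate-corrected calcium signal, over three deviations above library mean, with baseline fluorescence within five deviations of library mean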;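 also: RGS4 expression induced by doxycycline in cells with stable M3 receptor; B-score is computed from the integrated fluorescence ratio over baseline after carbachol; higher B-score means a larger calcium signal and so more RGS4 inhibition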
Target sequence (P49798 whole entry, looked up): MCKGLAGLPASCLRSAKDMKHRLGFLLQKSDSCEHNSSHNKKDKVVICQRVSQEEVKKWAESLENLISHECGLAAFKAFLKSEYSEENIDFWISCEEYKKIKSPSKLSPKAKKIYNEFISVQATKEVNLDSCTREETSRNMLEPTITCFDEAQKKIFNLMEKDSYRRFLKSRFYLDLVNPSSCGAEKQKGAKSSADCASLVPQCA
RGS4 act = potentiators or activators of RGS4; HEK293 M3R/inducible RGS4, carbachol calcium flux Fluo4; hits give low values; B-score at 10 µM; 0.92% of 310,000 active; AID 463111;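 active = B-score of the integrated calcium signal more than 4 SD below the library mean, with starting fluorescence not abnormally high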;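 also: negative B-score means reduced calcium response which marks RGS4 activation or potentiation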
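Reagent: ECmax carbachol challenge; Test system: M3R-expressing HEK293 line, RGS4 induced by doxycycline; Schedule: overnight RGS4 induction, 30 min dye load 37 °C, 20 min compound RT; Detection: calcium dye Fluo4 fluorescence; Read-out: Agonist-evoked peak-minus-minimum fluorescence over baseline, integrated ratio, B score.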
MrgX1 antag = blocks BAM8-22 activation of human MrgX1 receptor; MRGX1-HEK293 calcium flux, Fluo-4, BAM8-22 antagonism; hits give low values; AID 588676; 1.3% of 310,000 active; B-score at 10 µM; Q96LB2;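 active = calcium-response B-score plate-corrected more than 3 library SD below zero, starting fluorescence within 5 deviations, no agonist response on first addition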;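 also: peak minus trough fluorescence over baseline after final BAM8-22 challenge near maximal dose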
MrgX1 ag = human MrgX1 receptor agonism, primary screen. MrgX1-HEK293 cells, Fluo-4 calcium fluorescence, agonist mode; hits give high values. 0.44% of 310,000 active. B-score at 10 µM;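 active = calcium response B-score plate-corrected fluorescence ratio at least 3 library SD, with starting fluorescence B-score inside 5 SD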
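Test system: Stable human MrgX1 HEK293 cell line | Schedule: Overnight plating before 1 h dye loading | Read-out basis: Baseline-normalised fluorescence change ratio, B-scored | Detection: Kinetic calcium dye fluorescence, Fluo-4 NW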
Of the large screens only hits and unclear results are named; the others gave an inactive call.

CC1(C(=O)NC2CCCCCCC2)CC1(Cl)Cl (stereo not drawn)	none
CCCN(C(=O)COC(=O)c1[nH]c(C)c(C(=O)OC)c1C)c1c(N)n(Cc2ccccc2)c(=O)[nH]c1=O	none
Cc1ccc(-n2c(SCC(N)=O)nnc2-c2ccc(S(=O)(=O)N3CCCCC3)cc2)c(C)c1	RGS4 act -7.1
O=C1C(=O)N(CCCc2ccccc2)c2ccccc21	MrgX1 ag 38
COC(=O)CCCC(=O)N1CCCC(CCC(=O)NCc2ccc(F)c(F)c2)C1 (stereo not drawn)	none
CCN(CC)CCCN1C=C2C(=O)C(C)(OC(=O)CCC(=O)OC)C(=O)C=C2C=C1C1CC1 (stereo not drawn)	MrgX1 antag -5.5
COc1cc(/C=C2/SC(=S)N(CC3CCCO3)C2=O)ccc1O (stereo not drawn)	MrgX1 antag -8.6
Cc1ccc(C)c(Cn2c(C(=O)OC(C)C)cc3c2ccn3C)c1	RGS4 act -6.99
COc1cc(/C=C(\C#N)c2nc3ccccc3[nH]2)cc(OC)c1O	MrgX1 ag 44
COCCNc1oc(/C=C/c2ccccc2OC)nc1S(=O)(=O)c1ccccc1	MrgX1 PAM 6.9
N#Cc1c(-c2ccc(F)cc2)ccnc1N1CCOCC1	none
c1ccc(OCCOCCN2CCN(C(c3ccccc3)c3ccccc3)CC2)cc1	none
CC(C)(C)c1ccc(C(=O)NCCCNC(=O)c2ccccn2)cc1	none
CCc1nnc(N/N=C/c2ccc(N3CCC(C)CC3)c([N+](=O)[O-])c2)n1N	none
Cc1sc2ncnc(N3CCC(C(=O)NNC(=O)COc4ccccc4Cl)CC3)c2c1C	RGS4 act -8, MrgX1 antag -7
Cc1c(O)ccc2cc(S(=O)(=O)c3ccccc3)c(=O)oc12	RGS4 act -7.77
CCN1CCCC1CNC(=O)CCNC(=O)c1cc(OC)c(OC)c(OC)c1 (stereo not drawn)	MrgX1 antag -6.5
Cc1ccc(C(=O)C(c2ccccc2)N2Cc3ccccc3C2=N)cc1 (stereo not drawn)	RGS4 act -8.1
Cc1nc(N/N=C/c2ccccc2)nc(N(C)c2ccccc2)c1[N+](=O)[O-]	MrgX1 antag -7.6
Cc1ccc(O)c(C(=O)c2cc(C#N)c(=O)n(-c3nccs3)c2)c1	MrgX1 ag 53
CNS(=O)(=O)c1ccc(NCC2COc3ccccc3O2)c([N+](=O)[O-])c1 (stereo not drawn)	none
Cc1cc(Cn2nc(C(=O)NCC3CC3)cc2-c2ccccc2)on1	none
O=C(c1ccc([N+](=O)[O-])s1)N1CCc2ccccc21	none
O=C1CC(c2ccc(Cl)cc2)CC(O)=C1C=NCc1ccc(Cl)c(Cl)c1 (stereo not drawn)	RGS4 act -8
CCn1c(SCc2cccc(C(F)(F)F)c2)nnc1-c1ccco1	MrgX1 antag -6.4
C=CCOn1c(=O)c(-c2ccc(OC)c(OC)c2)[n+]([O-])c2ccccc21	none
CCCCCCCCCCCCOC(=O)C[N+](C)(C)C	RGS4 act -8.9
C[C@H](O)C(=O)C1=Nc2c(nc(N)[nH]c2=O)NC1	none (no result: RGS4 inh, RGS4 act)
Cc1nc(N2CCN(c3ccccn3)CC2)c2c(C)c(C(=O)N3CCN(c4cccc(Cl)c4)CC3)sc2n1	RGS4 act -7.1
O=C(CS(=O)c1ccc(Br)cc1)N1CCOCC1 (stereo not drawn)	none
Cc1cccc2c(CC(=O)Nc3ccccc3)noc12	none
O=C(/C=C/c1ccco1)NC(=S)Nc1ccccc1	MrgX1 PAM 13
COC(=O)c1ccc(NC(=O)CSc2nnc(-c3cccnc3)o2)cc1	none
COc1ccc(N2CCN(Cc3cc(=O)c(OCC(=O)Nc4ccccc4)co3)CC2)cc1	none
COc1ccc2c(c1)c1ncn(CCN3CCCC3)c(=O)c1n2C	none
CCOC(=O)N1CCN(/C=C(\C#N)c2nc3ccccc3s2)CC1	MrgX1 antag -7.1
CCOc1ccc2nc(NCCNC(=O)C(C)C)c(C)cc2c1	RGS4 act -7.4
C#CCOCCOCCOCCNc1nc(N2CCN(C(=O)CCCCCCCCCCNC(=O)[C@H](CCCCN)n3cc(C)nn3)CC2)nc(N2CCN(C(=O)CCCCCCCCCCNC(=O)[C@@H]([C@H](C)CC)n3cc(CCCCCN)nn3)CC2)n1	MrgX1 ag 120 (no result: RGS4 inh, RGS4 act)
COc1cccc(NC(=O)CCCn2nc(C)c3c(C)n(-c4ccccc4)nc3c2=O)c1	none
O=[N+]([O-])c1ccc(OCCCCN2CCCCC2)cc1	RGS4 act -7.6
O=C(Nn1cnnc1)c1cc(Br)ccc1Cl	none
Cc1ccc(-c2cn3nc(-c4ccccc4)c(-c4ccccc4)nc3n2)cc1	RGS4 act -7
O=C1/C(=C/C=C/c2ccccc2)Oc2c1ccc(O)c2CN1CCN(CCO)CC1	MrgX1 antag -5.7
Cc1nc(N2CCN(c3ccccn3)CC2)c2c(C)c(C(=O)Nc3ccc(F)cc3Cl)sc2n1	RGS4 act -7.4
Cc1csc(=O)n1CC(=O)OCC(=O)Nc1ccc(F)c(F)c1	none
CC1Cn2c(nc3sc4c(c3c2=O)CC(C)(C)OC4)N1CCO (stereo not drawn)	none
CC[C@H](C)/C=C/C1=CC2=C(Cl)C(=O)[C@@]3(C)OC(=O)C(C(=O)[C@H](C)[C@@H](C)O)=C3C2=CO1	MrgX1 PAM 10
COc1ccc(-c2cc(C(=O)Nc3ccccc3O)c3ccccc3n2)cc1OC	RGS4 act -7.3
Cc1cc2nc(/C=C/c3nc4cc(C)c(C)cc4[nH]3)[nH]c2cc1C	none
COc1cc(C(=O)COC(=O)c2cc([N+](=O)[O-])ccc2N2CCOCC2)ccc1OC(F)F	MrgX1 antag -6.2
COc1ccc(CN2CCCC(C(=O)c3cccc(C(F)(F)F)c3)C2)cc1O (stereo not drawn)	RGS4 act -7.6
COc1cc(N(C(=O)Cc2cccs2)C(C(=O)NC2CCCCC2)c2ccc(C)cc2)ccc1-n1cnnn1 (stereo not drawn)	MrgX1 antag -6.3
CCCN(CCC)C(=O)c1cc([N+](=O)[O-])cc2c1-c1ccc([N+](=O)[O-])cc1C2=C(C#N)C#N	none
NC(=O)[C@@H]1CCNc2c(I)cc([N+](=O)[O-])cc2C(=O)N[C@@H](CCC(=O)O)C(=O)N[C@@H](CO)C(=O)N1	MrgX1 antag -6.49 (no result: RGS4 inh, RGS4 act)
O=C(O)CN1C(=O)c2ccc(C(=O)c3ccccc3)cc2C1=O	none
CCN(Cc1ccccc1)C(=O)c1cc(-c2ccc(OC)c(OC)c2)nc2ccccc12	RGS4 act -9.2
N/C(=N\OC(=O)COc1ccc(Br)cc1)c1ccncc1	MrgX1 antag -6
CCC(C)Sc1ccc(-c2nc3ccc(C)cn3c2NCc2ccccc2)cc1OC (stereo not drawn)	RGS4 act -8.6
CC1(C)Cc2c(c(-c3ccco3)nc3sc4c(NCCCO)ncnc4c23)CO1	none
Cn1c(=O)c2c(ncn2CC(COCc2ccccc2)OCc2ccccc2)n(C)c1=O (stereo not drawn)	none
COc1cc(/C=C2\C(=N)N3N=C(S(=O)(=O)CC(C)C)SC3=NC2=O)ccc1OC(=O)c1ccco1	none
COc1ccccc1N1CCN(C2CCCN(C(=O)CC(F)(F)F)C2)CC1 (stereo not drawn)	none
Cc1ccccc1NC(=O)CSCc1nc(N)nc(Nc2ccccc2C)n1	none
CCC(CNC(=O)c1c(C)nn(-c2ccccc2)c1Cl)c1ccccc1 (stereo not drawn)	none
O=C1Nc2ccccc2N(O)N1c1ccc(Cl)cc1	none
C[C@]12CC(O)C3C(CCC4=CC(=O)CC[C@@]43C)C1CCC2c1csc(-c2ccccc2)n1 (stereo partly drawn)	RGS4 act -9.6
COc1cc2cc(C#N)c(SCC(=O)Nc3cc(C)on3)nc2cc1OC	none
